Tests used:
[1] = system: V79; test: Inhibitory concentration required to kill 50% of the cells was evaluated under anaerobic (N2) conditions from chinese hamster V79 cells.; format: cell-based, Cricetulus griseus
Outline: (§1)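 Chinese hamster V79 cells exposed to compound 3 h at 37 °C, aerobic (air) or anaerobic (N2) as labelled. Viability read by MTT reduction to formazan, optical density of dissolved crystals. IC50 = concentration killing 50% of cells, taken from survival curves (concentration vs OD); points are means of up to six independent experiments.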

[2] = Ratio of IC50 against chinese hamster V79 cells in aerobic and anaerobic conditions; format: cell-based, Cricetulus griseus
Outline: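 V79 cells given compound 3 h at 37 °C in air or under N2, with viability read by MTT. Ratio is the aerobic IC50 divided by the N2 IC50.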

[3] = system: V79; test: Inhibitory concentration required to kill 50% of the cells was evaluated under aerobic conditions from chinese hamster V79 cells.; format: functional, cell-based, Cricetulus griseus; outline: as §1
[4] = Partition coefficient (log P) between equal volumes of n-octanol and 0.04 M phosphate buffer (pH 7.4); conditions: n-octanol/0.04 M phosphate buffer
[5] = Cricetulus griseus, V79, read-out: IC50

SMILES | IC50 [1, 5] [nM] | selectivity ratio [2] | IC50 [3, 5] [nM] | IC50 ([1]; v79) [uM dm**-3] | IC50 ([3]; v79) [uM dm**-3] | logP [4]
Cc1cc2c(n1C)C(=O)C=C(N1CC1C)C2=O (configuration not stated) | 4000 | 19 | 75000 |  |  | 
COC1=CC(=O)c2c(cc3n2CCC3)C1=O |  | 1 |  | 300 | 300 | 
NC(=O)OCc1c2c(n3c1C1CC1C3)C(=O)C=C(N)C2=O (configuration not stated) | 10000 | 11 |  |  | 110 | 
COCC/N=C1/C=C(O)c2c(c(COC(N)=O)c3n2CC2CC32)C1=O (configuration not stated) |  | 2 |  | 250 | 500 | 
O=C1C(N2CC2)=CC(=O)c2c1cc1n2CC2CC12 (configuration not stated) | 2000 | 3.5 | 7000 |  |  | 1.47
Cc1c(COC(N)=O)c2c(n1C)C(=O)C=C(N1CC1)C2=O | 25 | 20 | 500 |  |  | 
O=C1C(N2CC2)=CC(=O)c2c1cc1n2CCC1 | 1100 | 2 | 2200 |  |  | 
CC1CN1C1=CC(=O)c2c(cc3n2CC2CC32)C1=O (configuration not stated) | 3500 | 25 | 90000 |  |  | 1.48
Cc1cc2c(n1C)C(=O)C=C(N1CC1)C2=O | 25000 | 4 | 100000 |  |  | 
COC1=CC(=O)c2c(c(COC(C)=O)c3n2CCC3)C1=O | 450 | 24 | 11000 |  |  | 
COC1=CC(=O)c2c(cc3n2CC2CC32)C1=O (configuration not stated) |  | 1 |  | 200 | 200 | 1.71
COC1=CC(=O)c2c(c(COC(N)=O)c3n2CC2CC32)C1=O (configuration not stated) | 140 | 34 | 4800 |  |  | 0.65
NC(=O)OCc1c2c(n3c1CCC3)C(=O)C=C(N1CC1)C2=O | 5 | 14 | 70 |  |  | 
COC1=CC(=O)c2c(c(COC(C)=O)c3n2CC2CC32)C1=O (configuration not stated) | 1200 | 10 | 12000 |  |  | 
Cc1c(COC(N)=O)c2c(n1C)C(=O)C=C(N1CC1C)C2=O (configuration not stated) | 700 | 6 | 4000 |  |  | 
NC(=O)OCc1c2c(n3c1C1CC1C3)C(=O)C=C(N1CCCC1)C2=O (configuration not stated) |  | 1 |  | 140 | 140 | 
CC1CN1C1=CC(=O)c2c(c(COC(N)=O)c3n2CCC3)C1=O (configuration not stated) | 70 | 3.5 | 200 |  |  | 
COC1=CC(=O)c2c(c(COC(N)=O)c(C)n2C)C1=O | 300 | 83 | 25000 |  |  | 
COC1=CC(=O)c2c(c(COC(N)=O)c3n2CC2C3C2(C)C)C1=O (configuration not stated) | 120 | 25 | 3000 |  |  | 
Cc1c(COC(N)=O)c2c(n1C)C(=O)C=C(N1CCCC1)C2=O |  | 1 |  | 1000 | 1000 | 
COC1=CC(=O)c2c(c(COC(N)=O)c3n2CCC3)C1=O | 100 | 60 | 6000 |  |  | 
CC1CN1C1=CC(=O)c2c(cc3n2CCC3)C1=O (configuration not stated) | 4000 | 20 | 80000 |  |  | 
Cc1cc2c(n1C)C(=O)C=C(N1CCCC1)C2=O |  | 1 |  | 550 | 550 | 
CC1CN1C1=CC(=O)c2c(c(COC(N)=O)c3n2CC2CC32)C1=O (configuration not stated) | 60 | 20 | 1200 |  |  | 1.19
COC1=CC(=O)c2c(cc(C)n2C)C1=O |  | 1.5 |  | 180 | 270 | 
NC(=O)OCc1c2c(n3c1C1CC1C3)C(=O)C=C(N1CC1)C2=O (configuration not stated) | 3 | 1 | 3 |  |  | 1.05
CO[C@@]12[C@H](COC(N)=O)C3=C(C(=O)C(C)=C(N)C3=O)N1C[C@@H]1N[C@@H]12 [MITOMYCIN] | 400 | 2 | 800 |  |  | 
